# Activity calls are given as the source filed them. The rule behind the calls is not given here.
# Assays:
# [1] = target: T1, G-protein coupled receptor 52 (Homo sapiens, UniProt Q9Y2T5); assay: Agonist activity at human GPR52 expressed in CHO cells assessed as increase in intracellular cAMP level upto 10 uM incubated for 30 mins by Alphascreen assay; type: functional, cell-based
# Summary of the method: (§1)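 CHO cells stably expressing human, mouse or rat GPR52, plus naïve CHO cells, at 10,000 cells/well. Stimulated in cAMP assay buffer for 30 min at 37 °C. Intracellular cAMP read by AlphaScreen.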
# [2] = target: Voltage-gated L-type calcium channel (Homo sapiens, UniProt O60840+Q01668+Q13698+Q13936); assay: Inhibition of Calcium channel L-type (unknown origin) at 10 uM in presence of phenylalkylamine relative to control; type: protein assay; conditions: probe phenylalkylamine
# Summary of the method: (§2)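 Single-point screen at 10 μM across receptor, ion channel and enzyme binding or activity assays. Expressed as percent inhibition versus control; negative values denote stimulation.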
# [3] = target: Beta-3 adrenergic receptor (Homo sapiens) (UniProt P13945); assay: Inhibition of Adrenergic beta3 (unknown origin) at 10 uM relative to control; summary of the method: as §2
# [4] = species on record: Homo sapiens; assay: Inhibition of GABAB1A receptor (unknown origin) at 10 uM relative to control
# Summary of the method: (§3)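 Part of a 98-target external biochemical selectivity panel that used radioligand/receptor binding-type assays. Compound tested once at 10 µM. Results are reported as % inhibition versus control; negative values mean stimulation of receptor activity.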
# [5] = target: G protein-coupled receptor 52 (Rattus norvegicus, UniProt A0A8I5ZQK1); assay: Agonist activity at GPR52 in rat Striatal neuron assessed as increase in intracellular cAMP level […] by Alphascreen assay; type: cell-based
# [6] = species on record: Homo sapiens; assay: Inhibition of NA+/K+ ATPase (unknown origin) at 10 uM relative to control
# Summary of the method: (§4)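 Enzyme activity assays from the same 98-target biochemical panel. Single test concentration of 10 µM. Read-out is % inhibition of enzyme activity relative to control; negative percentages indicate activation of the enzyme.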
# [7] = target: T1, G-protein coupled receptor 52; assay: Agonist activity at human GPR52 expressed in CHO cells assessed as increase in intracellular cAMP level incubated for 30 mins by Alphascreen assay; type: functional, cell-based; summary of the method: as §1
# [8] = species on record: Homo sapiens; assay: Inhibition of dopamine receptor (unknown origin) at 10 uM relative to control
# Summary of the method: (§5)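 Binding and enzyme panel run by an outside contractor against receptors, ion channels and enzymes. Each assay used a single 10 μM test concentration, and results are expressed as percent inhibition. A negative value means stimulation of receptor activity or activation of enzyme activity.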
# [9] = species on record: Homo sapiens; assay: Inhibition of Ca2+ ATPase (unknown origin) at 10 uM relative to control; summary of the method: as §2
# [10] = target: MAO-A (amine oxidase [flavin-containing] A) (Homo sapiens, UniProt P21397); assay: Inhibition of MAO-A (unknown origin) at 10 uM relative to control; summary of the method: as §4
# [11] = species on record: Homo sapiens; assay: Inhibition of GABAB1B receptor (unknown origin) at 10 uM relative to control; summary of the method: as §3
# [12] = target: Histamine H2 receptor (Homo sapiens) (UniProt P25021); assay: Inhibition of Histamine H2 receptor (unknown origin) at 10 uM relative to control; summary of the method: as §3
# [13] = tested on: Mus musculus; assay: Antipsychotic activity in po dosed ICR mouse assessed as inhibition of MK-801-induced hyperactivity pretreated with compound for 1 hr followed by MK-801 addition and measured after 90 mins; type: functional, organism-based; conditions: dose 3-30 mg/kg, time 150.0 min
# Summary of the method: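 Male ICR mice (7–8 weeks) habituated >60 min in individual cages with activity monitors. Oral dosing at 3–30 mg/kg or vehicle 60 min before MK-801 (0.2 mg/kg s.c.) or vehicle. Activity counted for 60 min pretreatment and 90 min after MK-801; n = 9–10.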
# [14] = target: Gastrin/cholecystokinin type B receptor (Homo sapiens) (UniProt P32239); assay: Inhibition of CCK2 receptor (unknown origin) at 10 uM relative to control; summary of the method: as §2
# [15] = target: Small conductance calcium-activated potassium channel protein 2 (Homo sapiens) (UniProt Q9H2S1); assay: Inhibition of SKCA2 (unknown origin) at 10 uM relative to control; summary of the method: as §3
# [16] = target: Muscarinic acetylcholine receptor M2 (Homo sapiens) (UniProt P08172); assay: Inhibition of Muscarinic M2 receptor (unknown origin) at 10 uM relative to control; summary of the method: as §3
# [17] = target: Muscarinic acetylcholine receptor M3 (Homo sapiens) (UniProt P20309); assay: Inhibition of Muscarinic M3 receptor (unknown origin) at 10 uM relative to control; summary of the method: as §3
# [18] = target: Matrilysin (Homo sapiens) (UniProt P09237); assay: Inhibition of MMP7 (unknown origin) at 10 uM relative to control; summary of the method: as §4
# [19] = target: Substance-P receptor (Homo sapiens) (UniProt P25103); assay: Inhibition of Tachykinin NK1 receptor (unknown origin) at 10 uM relative to control; summary of the method: as §5
# [20] = target: Xanthine oxidase (xanthine dehydrogenase/oxidase) (Homo sapiens, UniProt P47989); assay: Inhibition of Xanthine oxidase (unknown origin) at 10 uM relative to control; summary of the method: as §5
# [21] = target: Carbonic anhydrase 2 (Homo sapiens) (UniProt P00918); assay: Inhibition of Carbonic anhydrase II (unknown origin) at 10 uM relative to control; summary of the method: as §2
# [22] = target: Phosphodiesterase 6 (Homo sapiens) (UniProt Q13956+P18545+P35913+O43924+P16499+P51160); assay: Inhibition of PDE6 (unknown origin) at 10 uM relative to control; type: protein assay; summary of the method: as §4
# [23] = target: Estrogen receptor (Homo sapiens) (UniProt P03372); assay: Inhibition of Estrogen ERalpha receptor (unknown origin) at 10 uM relative to control; summary of the method: as §3
# [24] = target: Adenosine receptor A2a (Homo sapiens) (UniProt P29274); assay: Inhibition of Adenosine A2A receptor (unknown origin) at 10 uM relative to control; summary of the method: as §2
# [25] = species on record: Homo sapiens; assay: Inhibition of EGF receptor (unknown origin) at 10 uM relative to control; summary of the method: as §4
# [26] = target: Glutamate [NMDA] receptor (Homo sapiens) (UniProt Q05586+Q12879+Q13224+O15399+O60391+Q14957+Q8TCU5); assay: Inhibition of Glutamate NMDA receptor (unknown origin) at 10 uM in presence of phencyclidine to control; type: protein-complex assay; summary of the method: as §3
# [27] = tested on: Mus musculus; assay: Pro-cognitive activity in GPR52 knockout C57BL/6N mouse assessed as increase in c-fos gene expression in hippocampus at 30 mg/kg, po measured after 2 hrs […]; type: functional, organism-based
# [28] = tested on: Mus musculus; assay: Antipsychotic activity in C57BL/6N mouse assessed as increase in Arc mRNA expression at 3 to 100 mg/kg, po measured for 1 hr by qPCR analysis; type: functional, organism-based; conditions: dose 3-100 mg/kg
# Summary of the method: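 Mice dosed orally at 3–100 mg/kg or vehicle. Tissues taken 1 h post-dose, NAc shell and striatum dissected, frozen on dry ice. IEG mRNA quantified by qPCR (absolute or ΔΔCt); n = 5–6; mean ± SEM.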
# [29] = target: G protein-coupled receptor 52 (Rattus norvegicus) (UniProt A0A8I5ZQK1); assay: Agonist activity at GPR52 in rat Striatal neuron assessed as increase in Egr-2 mRNA expression by RT-PCR analysis; type: cell-based; conditions: filed as agonist
# Summary of the method: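 Rat primary striatal neurons (E18–19), used at DIV 13–16. Treated in HBSS with 5 mM HEPES pH 7.5 and 0.5% fatty-acid-free BSA for 15 or 60 min at 37 °C. Cells were homogenized in RLT buffer and IEG mRNA was quantified by qPCR using absolute or ΔΔCt relative quantification.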
# T1 sequence (Q9Y2T5 whole entry): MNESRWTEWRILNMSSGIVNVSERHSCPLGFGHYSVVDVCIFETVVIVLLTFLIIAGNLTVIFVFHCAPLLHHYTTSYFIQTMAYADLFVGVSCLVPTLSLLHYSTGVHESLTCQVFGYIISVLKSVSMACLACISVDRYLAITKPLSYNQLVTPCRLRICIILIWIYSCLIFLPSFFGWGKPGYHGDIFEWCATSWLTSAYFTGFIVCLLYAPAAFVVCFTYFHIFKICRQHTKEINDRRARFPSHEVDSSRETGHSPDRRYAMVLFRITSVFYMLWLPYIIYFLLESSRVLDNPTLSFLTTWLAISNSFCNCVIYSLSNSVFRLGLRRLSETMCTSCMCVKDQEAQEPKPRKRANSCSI
# Sequence of Small conductance calcium-activated potassium channel protein 2 (Homo sapiens) (Q9H2S1 whole entry): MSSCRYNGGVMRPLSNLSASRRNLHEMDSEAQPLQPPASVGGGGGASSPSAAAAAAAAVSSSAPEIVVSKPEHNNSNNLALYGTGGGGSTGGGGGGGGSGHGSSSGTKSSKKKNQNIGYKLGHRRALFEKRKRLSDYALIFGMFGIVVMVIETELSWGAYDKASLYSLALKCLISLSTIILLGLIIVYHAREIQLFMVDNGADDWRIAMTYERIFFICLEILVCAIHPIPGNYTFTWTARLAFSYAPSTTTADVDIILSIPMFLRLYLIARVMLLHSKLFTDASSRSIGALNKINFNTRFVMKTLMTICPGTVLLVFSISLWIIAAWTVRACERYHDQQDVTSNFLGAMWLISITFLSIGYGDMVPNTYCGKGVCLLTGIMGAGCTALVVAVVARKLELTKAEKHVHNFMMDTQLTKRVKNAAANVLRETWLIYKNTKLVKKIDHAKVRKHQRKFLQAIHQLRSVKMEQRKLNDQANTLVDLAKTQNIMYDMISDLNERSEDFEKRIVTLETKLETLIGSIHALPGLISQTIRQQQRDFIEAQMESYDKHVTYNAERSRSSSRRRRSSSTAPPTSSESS
# Sequence of MAO-A (amine oxidase [flavin-containing] A) (P21397 whole entry): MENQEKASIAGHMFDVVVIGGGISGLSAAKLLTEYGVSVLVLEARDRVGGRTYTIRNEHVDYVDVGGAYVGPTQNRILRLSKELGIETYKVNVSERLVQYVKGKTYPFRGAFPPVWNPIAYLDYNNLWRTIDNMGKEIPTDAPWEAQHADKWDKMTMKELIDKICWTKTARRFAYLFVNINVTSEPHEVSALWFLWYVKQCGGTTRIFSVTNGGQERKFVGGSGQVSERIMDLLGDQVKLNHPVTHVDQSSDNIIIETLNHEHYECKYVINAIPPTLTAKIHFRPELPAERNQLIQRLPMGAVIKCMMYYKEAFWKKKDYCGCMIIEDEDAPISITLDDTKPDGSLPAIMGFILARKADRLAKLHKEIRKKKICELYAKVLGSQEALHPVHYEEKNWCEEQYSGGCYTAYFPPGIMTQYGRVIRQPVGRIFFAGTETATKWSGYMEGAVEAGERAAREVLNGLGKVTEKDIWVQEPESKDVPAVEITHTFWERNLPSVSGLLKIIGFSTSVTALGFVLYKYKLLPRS
# Sequence of Estrogen receptor (Homo sapiens) (P03372 whole entry): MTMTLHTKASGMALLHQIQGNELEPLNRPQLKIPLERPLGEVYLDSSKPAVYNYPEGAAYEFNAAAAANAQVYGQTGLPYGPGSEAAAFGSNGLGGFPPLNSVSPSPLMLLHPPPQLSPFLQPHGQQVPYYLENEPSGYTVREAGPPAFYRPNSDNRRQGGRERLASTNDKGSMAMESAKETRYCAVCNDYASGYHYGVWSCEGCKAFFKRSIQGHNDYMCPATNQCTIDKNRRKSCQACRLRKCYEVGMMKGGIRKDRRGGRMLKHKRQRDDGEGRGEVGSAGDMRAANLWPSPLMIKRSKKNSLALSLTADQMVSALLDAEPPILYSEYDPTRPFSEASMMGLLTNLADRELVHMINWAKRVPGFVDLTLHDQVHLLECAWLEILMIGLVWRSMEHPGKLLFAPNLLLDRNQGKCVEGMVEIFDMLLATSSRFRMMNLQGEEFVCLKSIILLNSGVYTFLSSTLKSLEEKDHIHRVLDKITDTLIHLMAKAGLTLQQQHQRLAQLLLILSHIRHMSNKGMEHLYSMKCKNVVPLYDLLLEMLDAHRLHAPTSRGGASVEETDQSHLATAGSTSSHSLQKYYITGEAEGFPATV
# Sequence of Histamine H2 receptor (Homo sapiens) (P25021 whole entry): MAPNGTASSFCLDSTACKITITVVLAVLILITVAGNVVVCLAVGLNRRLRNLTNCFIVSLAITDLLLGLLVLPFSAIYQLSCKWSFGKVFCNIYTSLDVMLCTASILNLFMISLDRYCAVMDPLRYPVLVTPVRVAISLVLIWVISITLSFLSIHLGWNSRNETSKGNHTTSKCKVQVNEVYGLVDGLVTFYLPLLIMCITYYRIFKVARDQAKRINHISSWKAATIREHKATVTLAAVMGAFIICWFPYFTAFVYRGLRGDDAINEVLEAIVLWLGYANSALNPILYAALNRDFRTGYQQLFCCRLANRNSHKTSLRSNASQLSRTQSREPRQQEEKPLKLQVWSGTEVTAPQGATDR
# Sequence of Adenosine receptor A2a (Homo sapiens) (P29274 whole entry): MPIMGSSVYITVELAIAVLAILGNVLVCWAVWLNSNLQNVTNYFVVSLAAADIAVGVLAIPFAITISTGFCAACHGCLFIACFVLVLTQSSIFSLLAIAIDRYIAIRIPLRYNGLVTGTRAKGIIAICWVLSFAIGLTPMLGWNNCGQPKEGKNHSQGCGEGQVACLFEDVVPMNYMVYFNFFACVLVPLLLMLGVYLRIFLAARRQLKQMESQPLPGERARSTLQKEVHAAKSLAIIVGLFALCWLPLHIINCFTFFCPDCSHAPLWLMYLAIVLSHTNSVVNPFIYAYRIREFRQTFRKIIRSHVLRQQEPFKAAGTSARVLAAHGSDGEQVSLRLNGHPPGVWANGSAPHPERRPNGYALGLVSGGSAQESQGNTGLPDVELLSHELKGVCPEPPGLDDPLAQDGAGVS
# Sequence of Muscarinic acetylcholine receptor M3 (Homo sapiens) (P20309 whole entry, looked up): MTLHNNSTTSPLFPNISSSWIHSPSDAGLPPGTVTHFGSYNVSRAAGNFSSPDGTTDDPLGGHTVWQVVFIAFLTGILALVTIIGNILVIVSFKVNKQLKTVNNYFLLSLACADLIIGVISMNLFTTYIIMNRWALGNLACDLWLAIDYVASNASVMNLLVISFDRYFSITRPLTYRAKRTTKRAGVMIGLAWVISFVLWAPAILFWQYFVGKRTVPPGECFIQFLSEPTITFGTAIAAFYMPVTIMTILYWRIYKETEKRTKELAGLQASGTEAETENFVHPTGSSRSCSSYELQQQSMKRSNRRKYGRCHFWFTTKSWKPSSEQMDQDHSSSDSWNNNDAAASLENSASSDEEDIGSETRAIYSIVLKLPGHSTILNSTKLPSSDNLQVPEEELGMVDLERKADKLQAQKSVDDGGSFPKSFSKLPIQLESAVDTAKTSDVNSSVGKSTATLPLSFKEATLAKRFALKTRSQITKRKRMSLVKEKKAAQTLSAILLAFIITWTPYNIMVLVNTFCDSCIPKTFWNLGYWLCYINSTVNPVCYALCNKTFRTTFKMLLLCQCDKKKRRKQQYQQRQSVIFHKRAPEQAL
# Sequence of Substance-P receptor (Homo sapiens) (P25103 whole entry): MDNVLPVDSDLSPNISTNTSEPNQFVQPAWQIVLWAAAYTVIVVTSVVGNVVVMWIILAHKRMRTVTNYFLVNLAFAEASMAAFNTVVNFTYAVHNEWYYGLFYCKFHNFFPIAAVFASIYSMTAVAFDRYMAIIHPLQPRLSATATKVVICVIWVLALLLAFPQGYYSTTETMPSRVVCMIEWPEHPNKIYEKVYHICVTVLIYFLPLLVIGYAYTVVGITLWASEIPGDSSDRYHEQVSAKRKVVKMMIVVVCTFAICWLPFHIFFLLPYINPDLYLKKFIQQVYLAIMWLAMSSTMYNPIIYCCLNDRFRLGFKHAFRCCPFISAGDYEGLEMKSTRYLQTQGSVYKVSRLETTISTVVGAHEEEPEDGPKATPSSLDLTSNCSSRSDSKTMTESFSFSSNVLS
# Sequence of Beta-3 adrenergic receptor (Homo sapiens) (P13945 whole entry, looked up): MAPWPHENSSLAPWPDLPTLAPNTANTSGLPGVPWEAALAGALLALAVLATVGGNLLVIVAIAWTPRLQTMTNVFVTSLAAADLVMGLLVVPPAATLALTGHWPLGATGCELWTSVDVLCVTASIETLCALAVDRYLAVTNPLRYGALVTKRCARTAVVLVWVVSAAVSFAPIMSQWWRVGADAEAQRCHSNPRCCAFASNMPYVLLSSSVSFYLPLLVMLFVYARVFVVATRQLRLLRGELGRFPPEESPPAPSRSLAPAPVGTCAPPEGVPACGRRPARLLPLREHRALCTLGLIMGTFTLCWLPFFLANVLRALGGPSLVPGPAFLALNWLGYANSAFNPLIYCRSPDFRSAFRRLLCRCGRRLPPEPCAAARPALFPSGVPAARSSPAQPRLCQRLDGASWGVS
# Sequence of Muscarinic acetylcholine receptor M2 (Homo sapiens) (P08172 whole entry): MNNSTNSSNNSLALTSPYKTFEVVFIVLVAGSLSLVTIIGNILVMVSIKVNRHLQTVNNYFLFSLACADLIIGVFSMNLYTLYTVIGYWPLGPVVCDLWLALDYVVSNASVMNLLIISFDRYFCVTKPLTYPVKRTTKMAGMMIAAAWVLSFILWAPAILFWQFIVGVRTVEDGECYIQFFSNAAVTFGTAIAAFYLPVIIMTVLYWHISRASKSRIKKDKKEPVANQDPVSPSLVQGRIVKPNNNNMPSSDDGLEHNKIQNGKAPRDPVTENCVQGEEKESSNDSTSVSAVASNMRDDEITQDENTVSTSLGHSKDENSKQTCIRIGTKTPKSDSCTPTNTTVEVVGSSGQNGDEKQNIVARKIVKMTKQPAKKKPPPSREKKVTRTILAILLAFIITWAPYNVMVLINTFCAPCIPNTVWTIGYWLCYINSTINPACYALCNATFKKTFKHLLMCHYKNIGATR
# Sequence of Matrilysin (Homo sapiens) (P09237 whole entry): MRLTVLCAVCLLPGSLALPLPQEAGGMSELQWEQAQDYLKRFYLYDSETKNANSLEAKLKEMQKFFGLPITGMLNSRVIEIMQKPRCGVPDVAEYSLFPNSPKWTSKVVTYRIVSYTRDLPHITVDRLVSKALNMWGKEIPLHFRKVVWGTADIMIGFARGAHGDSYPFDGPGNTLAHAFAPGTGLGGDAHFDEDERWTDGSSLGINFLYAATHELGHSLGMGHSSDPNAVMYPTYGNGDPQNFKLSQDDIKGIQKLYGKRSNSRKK
structure (smiles),measurement,setting,value
Cc1cc(-n2nc(Cc3cc(F)cc(C(F)(F)F)c3)nc2C)ccc1C(N)=O [TP-024],Activity,[1],inactive
same,inhibition at 10 µM,[2],-6%
same,inhibition,[3],0%
same,inhibition,[4],5%
same,EC50,[5],151 nM
same,inhibition,[6],-2%
same,EC50,[7],93.3 nM
same,inhibition,[8],-1%
same,inhibition,[9],-1%
same,inhibition at 10 µM,[10],6%
same,inhibition,[11],2%
same,inhibition,[12],2%
same,Activity,[13],Dose-Dependent Effect
same,inhibition,[14],0%
same,inhibition,[15],-1%
same,inhibition,[16],-6%
same,inhibition,[17],-6%
same,inhibition,[18],0%
same,inhibition,[19],4%
same,inhibition at 10 µM,[20],10%
same,inhibition,[21],4%
same,inhibition,[22],17%
same,inhibition,[23],-9%
same,inhibition,[24],0%
same,inhibition,[25],-1%
same,inhibition,[26],4%
same,Activity,[27],inactive
same,Activity,[28],Active
same,Activity,[29],Active
